Source: PubChem (Johns Hopkins Ion Channel Center)
This is a sample that favours compounds with a hit; in the whole collection about 3.5% have one here.
RGS4 act: RGS4 potentiation or activation | 310,000 compounds, 0.92% hits | HEK293 M3R/inducible RGS4, carbachol calcium flux Fluo4; hits give low values | B-score at 10 µM;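 active = B-score of the integrated calcium signal more than 4 SD below the library mean, with starting fluorescence not abnormally high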;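 note: negative B-score means reduced calcium response which marks RGS4 activation or potentiation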
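Test system: HEK293 cells with stable M3R and inducible RGS4; also added: carbachol at ECmax as muscarinic agonist stimulus; schedule: dye loading 30 min 37 °C, buffer rest 30 min RT; technique: kinetic calcium fluorescence imaging with Fluo4-AM dye, 2 µM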
RGS4 inh: inhibitors of human RGS4; HEK293 M3R/RGS4 inducible, Fluo-4 calcium flux; hits give high values; triggered by carbachol at its EC20; B-score at 10 µM; 310,000 compounds, 0.45% hits; AID 463165;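 active = B-score, a plate-corrected calcium signal, over three deviations above library mean, with baseline fluorescence within five deviations of library mean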;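 note: RGS4 expression induced by doxycycline in cells with stable M3 receptor; B-score is computed from the integrated fluorescence ratio over baseline after carbachol; higher B-score means a larger calcium signal and so more RGS4 inhibition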
Target sequence (P49798 whole entry, looked up): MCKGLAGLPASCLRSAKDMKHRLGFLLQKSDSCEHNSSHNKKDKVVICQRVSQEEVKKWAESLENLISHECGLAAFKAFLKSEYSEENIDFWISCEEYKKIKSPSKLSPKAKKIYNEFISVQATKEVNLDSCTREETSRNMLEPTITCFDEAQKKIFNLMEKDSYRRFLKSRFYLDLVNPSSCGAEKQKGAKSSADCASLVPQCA
MrgX1 antag: antagonists of human MrgX1 receptor. 310,000 compounds, 1.3% hits. B-score at 10 µM. AID 588676. Q96LB2. MRGX1-HEK293 calcium flux, Fluo-4, BAM8-22 antagonism; hits give low values;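 active = calcium-response B-score plate-corrected more than 3 library SD below zero, starting fluorescence within 5 deviations, no agonist response on first addition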;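 note: peak minus trough fluorescence over baseline after final BAM8-22 challenge near maximal dose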
Target sequence (Q96LB2 whole entry, looked up): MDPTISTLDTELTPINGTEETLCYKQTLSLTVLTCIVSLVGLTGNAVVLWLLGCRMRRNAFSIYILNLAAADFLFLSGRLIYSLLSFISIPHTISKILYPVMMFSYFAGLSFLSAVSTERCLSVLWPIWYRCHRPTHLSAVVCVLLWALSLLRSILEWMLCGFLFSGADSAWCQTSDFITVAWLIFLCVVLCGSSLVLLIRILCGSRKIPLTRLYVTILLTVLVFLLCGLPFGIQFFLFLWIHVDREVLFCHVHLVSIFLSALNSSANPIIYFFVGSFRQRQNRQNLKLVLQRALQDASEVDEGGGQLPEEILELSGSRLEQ
MrgX1 PAM: human MrgX1 positive allosteric modulation, primary screen | Q96LB2 | B-score at 10 µM | MrgX1-HEK293, Fluo-4 calcium flux, FDSS; hits give high values | 310,000 compounds, 0.63% hits;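 active = plate-corrected calcium response at least 3 library SD above typical, normal starting fluorescence, not activating the receptor alone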;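 note: compound read alongside a low EC10 to EC30 dose of BAM8-22 agonist; peak minus trough fluorescence over baseline measured at the second addition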
MrgX1 agonist: agonists of human MrgX1 receptor | Q96LB2 | MrgX1-HEK293 cells, Fluo-4 calcium fluorescence, agonist mode; hits give high values | B-score at 10 µM | 310,000 compounds, 0.44% hits | AID 588627;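 active = calcium response B-score plate-corrected fluorescence ratio at least 3 library SD, with starting fluorescence B-score inside 5 SD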
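Material: HEK293 cells stably expressing human MrgX1 receptor | Quantity: 15,000 cells per well | Times: Cells plated overnight, dye loaded 0.5 h 37 °C, 0.5 h room temperature | Measured by: Kinetic Fluo-4 NW fluorescence of intracellular calcium | Control set: Positive and negative controls per plate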
RGS4 inh valid: validation of RGS4 inhibitors; shares compounds with RGS4 inh; HEK293 M3R/RGS4, carbachol calcium Fluo-4 fluorescence; carbachol added at its EC20; 0 = buffer wells, 100 = carbachol control; calcium response, % at 10 µM; 1,700 compounds, 65% hits;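 active = duplicate-averaged calcium response above the buffer-only control mean plus 5 SD of those controls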;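 note: integrated fluorescence ratio F max minus min over baseline F0; higher response in RGS4-induced cells means RGS4 inhibition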
RGS4 uninduced: non-induced cell nonspecific activity of RGS4 inhibitors. shares compounds with RGS4 inh. HEK293 M3R non-induced, carbachol calcium Fluo-4; submaximal (EC20) carbachol stimulus; buffer wells 0%, carbachol control wells 100%. activity (percent), % at 10 µM. 1,900 compounds, 20% hits; call rule not given here;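 note: RGS4 induction absent so cells express M3R without RGS4; higher means more calcium signal and flags a non-specific hit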
M3R basal Ca ctr: second counter-screen for RGS4 inhibitors: non-induced cells without carbachol; shares compounds with RGS4 inh; HEK293 M3R/RGS4 non-induced, Fluo-4 calcium, no carbachol; normalised: buffer wells 0%, carbachol wells 100%; calcium response (agonist-mode artifact), % at 10 µM; 1,900 compounds, 22% hits;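 active = duplicate-averaged calcium rise in uninduced cells above buffer wells' mean plus 5 SD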
An asterisk follows results filed as active; i = inactive; / = no result given.

SMILES	RGS4 act	RGS4 inh	MrgX1 antag	MrgX1 PAM	MrgX1 agonist	RGS4 inh valid	RGS4 uninduced	M3R basal Ca ctr
C=CCNc1ncnc2c1ncn2C1OC(CO)C(O)C1O (configuration not stated)	i	4.85*	i	i	i	18.0%*	67.0%*	i
CCOc1cccc(-c2c(C(=O)N/N=C/c3ccc(C)o3)nnn2-c2nonc2N)c1	i	i	i	i	i	i	i	i
COc1ccccc1CN(Cc1cc2cc3c(cc2[nH]c1=O)OCCO3)Cc1nnnn1Cc1ccco1	i	18.6*	i	i	i	7.5%*	i	11.5%*
Cc1[nH]n(-c2ncc(-c3ccccc3)s2)c(=O)c1C(c1ccc(Cl)cc1)C(C#N)C#N (configuration not stated)	i	13.7*	-5.32*	i	i	70.5%*	i	52.5%*
O=C(/C=C/c1ccnc2ccccc12)c1cccs1	i	13.5*	i	i	i	18.5%*	41.0%*	i
NS(=O)(=O)c1c(Sc2ccccc2C(=O)O)ccc2ccccc12	i	i	i	i	i	/	/	/
O=C(CCl)Nc1nc(-c2ccco2)c(-c2ccco2)s1	i	5.75*	i	i	i	i	i	i
Cc1cc(C)n2nc(C)c(-c3ccccc3)c2n1	i	i	i	i	i	/	/	/
COc1ccc(Nc2nc(-c3ccc4c(c3)NC(=O)CO4)cs2)cc1	i	i	i	i	i	/	/	/
COc1cc(C(C(=O)NC2CCCCC2)N(C(=O)Cc2c[nH]c3ccccc23)c2ccccc2C)cc(OC)c1OC (configuration not stated)	i	4.86*	i	i	i	7.5%*	i	i
O=C(CSc1nnc(CNC(=O)c2c(F)cccc2F)o1)NCc1ccc(F)cc1	i	i	i	i	i	/	/	/
CSCCC(=O)N(C)CC1CCCN(CCc2cccc(C(F)(F)F)c2)C1 (configuration not stated)	i	i	i	i	i	/	/	/
COc1cc(/C=N/NC(=O)c2cc(-c3c(C)nn(-c4ccccc4)c3C)n[nH]2)ccc1O	i	i	i	i	i	/	/	/
Cc1ccc(C(=O)NCC(=O)NCC(=O)OCC(=O)c2ccc(F)cc2)cc1	i	i	i	i	i	/	/	/
O=C(NCc1cccc(Cl)c1)C1CCN(S(=O)(=O)c2ccc(F)cc2)CC1	i	i	i	i	i	/	/	/
CCC(=O)N1CCc2cc(S(=O)(=O)NCCC(=O)N3CCN(c4ccccc4)CC3)ccc21	i	i	i	i	i	/	/	/
NC(=O)NC1CCCc2c1[nH]c1ccc(Cl)cc21 (configuration not stated)	i	5.35*	i	i	i	8.5%*	i	i
COc1cc(/C=C/C(=O)c2ccc([N+](=O)[O-])o2)ccc1O	i	8.73*	i	i	i	39.0%*	i	i
CC1(C)CC(=O)C(=Cc2cn(-c3ccccc3)nc2-c2ccc(Cl)cc2)C(=O)C1	i	i	i	i	i	i	i	i
Cc1cc(C)c(S(=O)(=O)N2CCN(S(=O)(=O)N3CCOCC3)CC2)c(C)c1	i	i	i	i	i	/	/	/
COc1c(/C=C2\SC(=Nc3ccccc3Cl)NC2=O)cccc1[N+](=O)[O-]	i	8.51*	i	i	i	33.5%*	69.5%*	i
Cc1cc(C)n(C(C[N+](=O)[O-])c2ccc(Cl)cc2)n1 (configuration not stated)	i	13.7*	i	i	i	8.0%*	44.0%*	21.5%*
O=C1COc2ccc(S(=O)(=O)N3CCCC3)cc2N1	i	i	i	i	i	/	/	/
CCOC(=O)/C(C#N)=C/c1cn(CCC(=O)O)nc1-c1ccccc1	i	i	i	i	i	i	i	i
Cc1ccc(/C=C/C(=O)NC2CCCCCCC2)o1	i	8.83*	i	i	i	22.5%*	i	i
SMILES	RGS4 act	RGS4 inh	MrgX1 antag	MrgX1 PAM	MrgX1 agonist	RGS4 inh valid	RGS4 uninduced	M3R basal Ca ctr
CCN(CC)CCCCNc1ncc2cc(-c3cc(OC)cc(OC)c3)c(NC(=O)NC(C)(C)C)nc2n1	i	i	i	i	i	/	/	/
COc1ccccc1N(CC(=O)NC1CCCCC1)S(=O)(=O)c1ccccc1	i	i	i	i	i	/	/	/
CC(=O)c1ccc(N/N=C(/C(N)=O)C2=NC(C)(C)Cc3ccccc32)cc1	i	i	i	i	i	/	/	/
CC1(C)CC(=O)C(C(C2=C(O)CC(C)(C)CC2=O)c2cccc(O)c2)C(=O)C1 (configuration not stated)	/	/	i	i	i	/	/	/
O=c1cc(-c2ccccc2Cl)oc2c([N+](=O)[O-])c(O)cc(O)c12	i	10.2*	i	i	i	32.5%*	52.0%*	i
CSc1cccc(NC(=O)C2CCCN(c3ncnc4c3nc3n4CCCCC3)C2)c1 (configuration not stated)	i	i	i	i	i	/	/	/
CCOc1ccc2[nH]c(SCC(=O)OC)c([N+](=O)[O-])c2c1	i	7.64*	-4.77*	i	i	18.5%*	i	49.0%*
COc1ccc2[nH]cc(CCn3ccc(O)c(C/C=C/c4ccccc4)c3=O)c2c1	i	7.33*	i	i	i	18.0%*	i	i
OCC1OC(n2cnc3c(NC4CCCC4)ncnc32)C(O)C1O (configuration not stated)	i	4.72*	i	i	i	41.0%*	i	312.5%*
COc1ccc(CC(=O)Oc2ccc(Br)cc2F)cc1S(=O)(=O)N1CCOCC1	i	i	i	i	i	/	/	/
CCCC(=O)Nc1cccc(NC(=O)c2ccc3c(c2)OCO3)c1	i	i	i	i	i	i	i	i
O=[N+]([O-])c1cc(-c2csc(NC(CO)c3nc4ccccc4n3CCOCCO)n2)ccc1Cl (configuration not stated)	i	7.67*	i	i	i	6.0%*	39.5%*	i
Cc1cccc(N2C(=O)/C(=C\c3ccc(C(=O)O)cc3)c3ccccc3C2=O)c1	i	10.3*	i	i	i	37.5%*	i	i
O=C(/C=C/c1ccc(O)c(O)c1)c1ccc(S(=O)(=O)N2CCCCCC2)cc1	i	15.7*	i	i	i	23.0%*	43.5%*	i
Cc1[nH]nc(-c2ccc(O)cc2O)c1-c1ccc(Cl)cc1	i	28*	i	i	i	54.5%*	i	32.0%*
CC(=O)C1=C(C)OC(N)=C(C#N)C1c1cc2cc(C)c(C)cc2nc1Cl (configuration not stated)	i	15*	i	i	i	5.0%*	i	i
